ChEMBL document CHEMBL1250460, “Rational conversion of noncontinuous active region in proteins into a small orally bioavailable macrocyclic drug-like molecule: the HIV-1 CD4:gp120 paradigm” (Bioorg Med Chem, 2010)
Activity calls are given as the source filed them. No cut-off for these calls is given here.

Columns and labels:
HeLa = assay: Inhibition of HIV1 gp120 binding to CD4 assessed as inhibition of CD4 expressing human HeLa cells by MAGI assay; format: cell-based; conditions: Human immunodeficiency virus 1
Summary of the method: (§1)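 MAGI assay: HeLa-CD4+ beta-gal cells seeded at 15 × 10³ per well, infected with HIV-1 HXB2 with or without inhibitor in the presence of DEAE-dextran. Two days after infection, cells fixed in 1% formaldehyde/0.2% glutaraldehyde in PBS. Stained with ferro/ferricyanide (4 mM each), 2 mM MgCl₂ and 0.4 mg/mL X-Gal. Blue cells counted by light microscopy.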

[1] = system: Human immunodeficiency virus 1; assay: Antiviral activity against HIV1 assessed as reduction in infection; format: functional; summary of the method: as §1
[2] = Cmax in Wistar rat at 10 mg/kg, po; format: ADME, organism-based; design: dose 10 mg/kg, route oral; conditions: in vivo
Summary of the method: (§2)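 Conscious male Wistar rats (275 ± 20 g, n = 5 per route) with jugular vein cannula implanted 24 h before dosing. Given 1 mg/kg IV bolus or 10 mg/kg by oral gavage, dissolved in water. Heparinized blood sampled at several times up to 24 h. Plasma separated by centrifugation (4000 g, 5 min, 4 °C), stored at −70 °C. Parameters from noncompartmental analysis.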

[3] = Cmax in Wistar rat at 1 mg/kg, iv; format: ADME, organism-based; design: dose 1 mg/kg, route intravenous; conditions: in vivo; summary of the method: as §2
[4] = Tmax in Wistar rat at 10 mg/kg, po; format: ADME, organism-based; design: dose 10 mg/kg, route oral; conditions: in vivo; summary of the method: as §2
[5] = Tmax in Wistar rat at 1 mg/kg, iv; format: ADME, organism-based; design: dose 1 mg/kg, route intravenous; conditions: in vivo; summary of the method: as §2
Rattus norvegicus [6] = assay: AUC in Wistar rat at 10 mg/kg, po; format: ADME, organism-based, Plasma; design: dose 10 mg/kg, route oral; conditions: in vivo; summary of the method: as §2
Rattus norvegicus [7] = assay: Volume of distribution at steady state in Wistar rat at 10 mg/kg, po; format: ADME, organism-based; design: dose 10 mg/kg, route oral; conditions: in vivo; summary of the method: as §2
[8] = Half life in Wistar rat at 10 mg/kg, po; format: ADME, organism-based; design: dose 10 mg/kg, route oral; conditions: in vivo; summary of the method: as §2
[9] = Oral bioavailability in Wistar rat at 10 mg/kg; format: ADME, organism-based; conditions: in vivo; summary of the method: as §2

| Structure (SMILES) | inhibition (HeLa) | inhibition (INH) [1] | Cmax [2] | Cmax [3] | Tmax [4] | Tmax [5] | AUC (Rattus norvegicus [6]) | Vdss (Rattus norvegicus [7]) | half-life [8] | bioavailability [9] |
| --- | --- | --- | --- | --- | --- | --- | --- | --- | --- | --- |
| N=C(N)NCCCC1NC(=O)CCCCCC(=O)NC(Cc2ccc(O)cc2)CN(CC(N)=O)C1=O (stereo unspecified) | inactive |  |  |  |  |  |  |  |  |  |
| N=C(N)NCCCC1NC(=O)CCCCCC(=O)NC(Cc2ccccc2)CN(CC(N)=O)C1=O (stereo unspecified) | Active | 80% | 866 ng/mL | 102 ng/mL | 18 min | 5 min | 21770 ng·min/mL | 0.6 L/kg | 73 min | 10% |
